Laboratory results as given in ChEMBL document CHEMBL1155331, “Synthesis and SAR of a novel positive allosteric modulator (PAM) of the metabotropic glutamate receptor 4 (mGluR4)” (Bioorg Med Chem Lett, 2009).
pEC50: −log10 of the molar value.

Key:
[1] = target: T1, Metabotropic glutamate receptor 4 (Homo sapiens, UniProt Q14833); assay: Allosteric modulator activity at human mGlu4 receptor expressed in CHO cells coexpressing Gqi5 assessed as effect on calcium flux; type: functional, cell-based; conditions: for EC50: cho; for pEC50: read-out: EC50
T1 sequence (Q14833 whole entry): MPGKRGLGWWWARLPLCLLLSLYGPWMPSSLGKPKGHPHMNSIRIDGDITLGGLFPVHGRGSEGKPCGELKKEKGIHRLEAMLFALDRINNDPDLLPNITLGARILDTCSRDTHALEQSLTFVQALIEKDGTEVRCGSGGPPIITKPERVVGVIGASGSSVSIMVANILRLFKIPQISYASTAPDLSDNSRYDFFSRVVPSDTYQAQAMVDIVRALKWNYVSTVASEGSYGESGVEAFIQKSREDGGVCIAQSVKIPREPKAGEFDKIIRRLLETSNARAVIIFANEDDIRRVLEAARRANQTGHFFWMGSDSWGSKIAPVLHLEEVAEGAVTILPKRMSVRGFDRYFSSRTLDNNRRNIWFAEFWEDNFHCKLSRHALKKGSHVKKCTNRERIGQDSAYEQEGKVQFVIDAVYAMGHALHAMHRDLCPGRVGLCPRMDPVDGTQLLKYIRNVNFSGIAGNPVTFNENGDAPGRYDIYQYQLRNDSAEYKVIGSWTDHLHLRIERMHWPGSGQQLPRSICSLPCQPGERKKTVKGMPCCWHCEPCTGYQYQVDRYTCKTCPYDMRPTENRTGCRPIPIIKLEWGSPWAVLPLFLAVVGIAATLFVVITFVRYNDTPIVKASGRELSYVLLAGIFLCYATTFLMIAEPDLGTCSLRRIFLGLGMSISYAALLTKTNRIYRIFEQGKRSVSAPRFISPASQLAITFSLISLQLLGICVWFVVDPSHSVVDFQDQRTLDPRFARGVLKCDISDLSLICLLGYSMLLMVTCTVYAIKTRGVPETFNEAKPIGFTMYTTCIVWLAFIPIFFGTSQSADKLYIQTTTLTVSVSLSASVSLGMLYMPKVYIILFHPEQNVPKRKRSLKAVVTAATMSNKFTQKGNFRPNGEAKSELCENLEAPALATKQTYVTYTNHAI

[2] = target: T1, Metabotropic glutamate receptor 4; assay: Allosteric modulator activity at human mGlu4 receptor expressed in CHO cells coexpressing Gqi5 assessed as effect on calcium flux in relative to glutamate; type: functional, cell-based
Procedure, shortened: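 hmGluR4/Gqi5 stably transfected CHO cells, 30,000/well, grown overnight at 37 °C, 5% CO2; loaded with 1 μM Fluo-4 AM for 45 min at 37 °C in HBSS/20 mM HEPES/2.5 mM probenecid. Baseline fluorescence read (ex 470, em 540 nm); compound preincubated ~2.5 min, then glutamate EC20, then EC80 2 min later. Ca2+ flux read; 10-point 1:3 concentration-response curves.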

| SMILES | EC50 [1] | pEC50 [1] | Emax [2] [%] |
| --- | --- | --- | --- |
| O=C(O)CCC(=O)Nc1cc(Cl)cc(Cl)c1 | Not Active |  |  |
| O=C(Nc1cc(Cl)cc(Cl)c1)[C@@H]1[C@H](C(=O)O)[C@@H]2C=C[C@H]1C2 | Not Active |  |  |
| NC(=O)[C@@H]1CC=CC[C@@H]1C(=O)Nc1cc(Cl)cc(Cl)c1 |  | 5.51 | 94 |
| O=C(Nc1cc(Cl)cc(Cl)c1)[C@@H]1[C@H](C(=O)O)[C@H]2C=C[C@@H]1C2 | Not Active |  |  |
| N#C[C@@H]1CCCC[C@@H]1C(=O)Nc1cc(Cl)cc(Cl)c1 |  | 5.70 | 55 |
| O=C(Nc1cc(Cl)cc(Cl)c1)[C@H]1CCCC[C@H]1C(=O)N1CCOCC1 | Not Active |  |  |
| O=C(Nc1cc(Cl)cc(Cl)c1)[C@H]1CCCC[C@H]1c1nsc(=O)[nH]1 | Not Active |  |  |
| O=C(Nc1cc(Cl)cc(Cl)c1)[C@H]1CCCC[C@H]1C(=O)NC1CCCC1 | Not Active |  |  |
| O=C(Nc1cc(Cl)cc(Cl)c1)[C@H]1CC=CC[C@H]1C(=O)O |  | 5.57 | 150 |
| CC1(C)[C@H](C(=O)Nc2cc(Cl)cc(Cl)c2)[C@@H]1C(=O)O | Not Active |  |  |
| O=C1[C@H]2CCCC[C@H]2C(=O)N1c1cc(Cl)cc(Cl)c1 |  | 5.48 | 152 |
| O=C(O)C1CCCN(C(=O)Nc2cc(Cl)cc(Cl)c2)C1 (stereo not given) | Not Active |  |  |
| O=C(Nc1cc(Cl)cc(Cl)c1)[C@H]1CCCC[C@H]1c1nnn[nH]1 |  | < 5.00 | 152 |
| O=C(Nc1cc(Cl)cc(Cl)c1)[C@H]1CCCC[C@H]1C(=O)NCC1CC1 |  | 5.00 | 80 |
| O=C(NC1CCCCC1)[C@H]1CCCC[C@H]1C(=O)O | Not Active |  |  |
| O=C(Nc1cc(Cl)cc(Cl)c1)[C@H]1CCCC[C@H]1C(=O)NC1CC1 | Not Active |  |  |
| CCCNC(=O)[C@@H]1CCCC[C@@H]1C(=O)Nc1cc(Cl)cc(Cl)c1 |  | 5.02 | 57 |
| O=C(O)[C@@H]1CCC[C@H](C(=O)Nc2cc(Cl)cc(Cl)c2)C1 | Not Active |  |  |
| O=C(NN1CCOCC1)[C@H]1CCCC[C@H]1C(=O)O | Not Active |  |  |
| CC1=CC[C@H](C(=O)Nc2cc(Cl)cc(Cl)c2)[C@H](C(=O)O)C1 | Not Active |  |  |

Continued, values first:

| EC50 [1] | pEC50 [1] | Emax [2] [%] | SMILES |
| --- | --- | --- | --- |
|  | 6.13 | 127 | O=C(Nc1cc(Cl)cc(Cl)c1)[C@H]1CCCC[C@H]1C(=O)O (relative stereo) |
| Not Active |  |  | O=C(Nc1cc(C(F)(F)F)cc(C(F)(F)F)c1)[C@H]1CCCC[C@H]1C(=O)O |
|  | 5.00 | 106 | CNC(=O)[C@@H]1CCCC[C@@H]1C(=O)Nc1cc(Cl)cc(Cl)c1 |
| Not Active |  |  | O=C(NCc1ccccc1)[C@H]1CCCC[C@H]1C(=O)O |
| Not Active |  |  | O=C(Nc1cc(Cl)cc(Cl)c1)[C@H]1CC[C@H]1C(=O)O (single isomer, unassigned) |
| Not Active |  |  | Cc1cc(C)cc(NC(=O)[C@H]2CCCC[C@H]2C(=O)O)c1 |
|  | 6.02 | 104 | NC(=O)[C@@H]1CCCC[C@@H]1C(=O)Nc1cc(Cl)cc(Cl)c1 |
| Not Active |  |  | Cc1ccc(NC(=O)[C@H]2CCCC[C@H]2C(=O)O)cc1C |
| Not Active |  |  | O=C(Nc1ccc(F)c(F)c1)[C@H]1CCCC[C@H]1C(=O)O |
| Not Active |  |  | O=C(Nc1ccccn1)[C@H]1CCCC[C@H]1C(=O)O |
|  | < 5.00 | 39 | O=C(Nc1ccccc1)[C@H]1CCCC[C@H]1C(=O)O |
| Not Active |  |  | O=C(NC1CCC1)[C@H]1CCCC[C@H]1C(=O)O |
| Not Active |  |  | O=C(Nc1cccc(Br)c1)[C@H]1CCCC[C@H]1C(=O)O |
| Not Active |  |  | Cc1nc(NC(=O)[C@H]2CCCC[C@H]2C(=O)O)nn1C |
|  | 5.70 | 138 | O=C(Nc1cc(F)cc(Cl)c1)[C@H]1CCCC[C@H]1C(=O)O |
| Not Active |  |  | O=C(Nc1cc(F)cc(F)c1)[C@H]1CCCC[C@H]1C(=O)O |
| Not Active |  |  | O=C(Nc1cc(Cl)cc(Cl)c1)[C@H]1CCC[C@H]1C(=O)O |
| Not Active |  |  | CN(C)C(=O)[C@@H]1CCCC[C@@H]1C(=O)Nc1cc(Cl)cc(Cl)c1 |
